Active and inactive are the calls of the source. The rule behind the calls is not given here.
Legend:
Histone deacetylase 9 = Histone deacetylase 9 (Homo sapiens, UniProt Q9UKV0); test: Inhibition of recombinant HDAC9 assessed as inhibition of fluorogenic aminocoumarin release from substrate by trypsin-coupled biochemical assay
Summary of the method: (§1)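 Trypsin-coupled fluorogenic assay. Substrate is an acetylated lysine tripeptide amide-linked to aminocoumarin (AMC). HDAC deacetylation allows trypsin to release AMC, and the fluorescence increase is read. Compound was tested at various concentrations and normalized to a DMSO control. IC50 was derived by non-linear regression fit.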

Histone deacetylase 4 = Histone deacetylase 4 (Homo sapiens, UniProt P56524); test: Inhibition of recombinant HDAC4 assessed as inhibition of fluorogenic aminocoumarin release from substrate by trypsin-coupled biochemical assay; summary of the method: as §1
Histone deacetylase 2 [1] = target: T1, Histone deacetylase 2 (Homo sapiens, UniProt Q92769); test: Inhibition of recombinant HDAC2 assessed as inhibition of fluorogenic aminocoumarin release from substrate by trypsin-coupled biochemical assay
Histone deacetylase 8 = target: T2, Histone deacetylase 8 (Homo sapiens, UniProt Q9BY41); test: Inhibition of recombinant HDAC8 assessed as inhibition of fluorogenic aminocoumarin release from substrate by trypsin-coupled biochemical assay; summary of the method: as §1
T2 sequence (Q9BY41 whole entry): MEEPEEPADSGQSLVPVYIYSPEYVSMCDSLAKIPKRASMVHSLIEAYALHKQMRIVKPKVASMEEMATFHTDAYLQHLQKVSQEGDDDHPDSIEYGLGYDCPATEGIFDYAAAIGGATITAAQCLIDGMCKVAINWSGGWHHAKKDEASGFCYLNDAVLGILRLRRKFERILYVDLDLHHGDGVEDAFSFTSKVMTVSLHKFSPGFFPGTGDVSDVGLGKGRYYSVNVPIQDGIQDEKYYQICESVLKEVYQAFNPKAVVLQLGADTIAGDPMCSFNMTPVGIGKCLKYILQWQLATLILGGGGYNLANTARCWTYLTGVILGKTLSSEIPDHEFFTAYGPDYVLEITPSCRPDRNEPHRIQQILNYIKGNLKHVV

Histone deacetylase 3 = Histone deacetylase 3 (Homo sapiens, UniProt O15379); test: Inhibition of recombinant HDAC3 assessed as inhibition of fluorogenic aminocoumarin release from substrate by trypsin-coupled biochemical assay; summary of the method: as §1
Histone deacetylase 1 = Histone deacetylase 1 (Homo sapiens, UniProt Q13547); test: Inhibition of recombinant HDAC1 assessed as inhibition of fluorogenic aminocoumarin release from substrate by trypsin-coupled biochemical assay; summary of the method: as §1
Histone deacetylase 2 [2] = target: T1, Histone deacetylase 2; test: Competitive inhibition of HDAC2 active site at 1 to 100 uM by Lineweaver-Burk plot
Summary of the method: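 Lysine-deacetylation inhibition mode on HDAC2. Several inhibitor concentrations were tested with substrate at 10 times above and below the HDAC2 Km. The trypsin-coupled AMC fluorescence read-out was analysed by Lineweaver-Burk plot.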

[3] = target: T3, Protein deacetylase HDAC6 (Homo sapiens, UniProt Q9UBN7); test: Inhibition of recombinant HDAC6 assessed as inhibition of fluorogenic aminocoumarin release from substrate by trypsin-coupled biochemical assay; summary of the method: as §1
T3 sequence (Q9UBN7 whole entry): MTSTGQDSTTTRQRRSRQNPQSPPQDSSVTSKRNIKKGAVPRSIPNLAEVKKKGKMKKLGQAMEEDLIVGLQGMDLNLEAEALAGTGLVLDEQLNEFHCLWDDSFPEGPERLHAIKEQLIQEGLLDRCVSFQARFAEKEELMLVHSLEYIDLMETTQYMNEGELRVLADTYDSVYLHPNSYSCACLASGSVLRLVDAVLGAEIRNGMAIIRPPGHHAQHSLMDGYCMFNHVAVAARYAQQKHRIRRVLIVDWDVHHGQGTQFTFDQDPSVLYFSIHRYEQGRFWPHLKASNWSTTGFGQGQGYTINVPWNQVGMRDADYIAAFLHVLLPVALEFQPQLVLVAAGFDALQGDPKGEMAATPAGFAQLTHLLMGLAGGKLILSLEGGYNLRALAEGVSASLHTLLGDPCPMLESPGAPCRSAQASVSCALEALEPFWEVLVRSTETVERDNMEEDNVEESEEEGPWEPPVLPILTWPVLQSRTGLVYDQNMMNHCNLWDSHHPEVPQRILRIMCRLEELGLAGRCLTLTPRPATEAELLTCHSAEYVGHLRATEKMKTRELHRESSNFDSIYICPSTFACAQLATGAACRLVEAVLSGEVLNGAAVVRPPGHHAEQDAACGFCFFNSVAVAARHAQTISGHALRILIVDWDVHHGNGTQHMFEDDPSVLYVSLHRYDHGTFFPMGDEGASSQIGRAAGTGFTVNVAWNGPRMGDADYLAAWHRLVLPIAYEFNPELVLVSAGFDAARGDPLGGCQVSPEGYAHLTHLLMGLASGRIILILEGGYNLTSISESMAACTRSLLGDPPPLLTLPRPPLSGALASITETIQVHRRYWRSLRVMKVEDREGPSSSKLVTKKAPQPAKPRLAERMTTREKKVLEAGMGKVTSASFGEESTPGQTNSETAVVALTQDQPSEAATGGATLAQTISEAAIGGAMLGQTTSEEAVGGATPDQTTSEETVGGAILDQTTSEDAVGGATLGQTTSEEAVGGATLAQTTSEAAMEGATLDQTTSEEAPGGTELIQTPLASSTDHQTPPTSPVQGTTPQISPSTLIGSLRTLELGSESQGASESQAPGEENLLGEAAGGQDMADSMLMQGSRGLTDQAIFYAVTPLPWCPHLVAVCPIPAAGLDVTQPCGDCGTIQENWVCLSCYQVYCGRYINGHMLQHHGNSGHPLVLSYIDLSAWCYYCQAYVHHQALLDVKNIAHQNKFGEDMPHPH

Histone deacetylase 5 = Histone deacetylase 5 (Homo sapiens, UniProt Q9UQL6); test: Inhibition of recombinant HDAC5 assessed as inhibition of fluorogenic aminocoumarin release from substrate by trypsin-coupled biochemical assay; summary of the method: as §1
Histone deacetylase 7 = target: T4, Histone deacetylase 7 (Homo sapiens, UniProt Q8WUI4); test: Inhibition of recombinant HDAC7 assessed as inhibition of fluorogenic aminocoumarin release from substrate by trypsin-coupled biochemical assay
T4 sequence (Q8WUI4 whole entry): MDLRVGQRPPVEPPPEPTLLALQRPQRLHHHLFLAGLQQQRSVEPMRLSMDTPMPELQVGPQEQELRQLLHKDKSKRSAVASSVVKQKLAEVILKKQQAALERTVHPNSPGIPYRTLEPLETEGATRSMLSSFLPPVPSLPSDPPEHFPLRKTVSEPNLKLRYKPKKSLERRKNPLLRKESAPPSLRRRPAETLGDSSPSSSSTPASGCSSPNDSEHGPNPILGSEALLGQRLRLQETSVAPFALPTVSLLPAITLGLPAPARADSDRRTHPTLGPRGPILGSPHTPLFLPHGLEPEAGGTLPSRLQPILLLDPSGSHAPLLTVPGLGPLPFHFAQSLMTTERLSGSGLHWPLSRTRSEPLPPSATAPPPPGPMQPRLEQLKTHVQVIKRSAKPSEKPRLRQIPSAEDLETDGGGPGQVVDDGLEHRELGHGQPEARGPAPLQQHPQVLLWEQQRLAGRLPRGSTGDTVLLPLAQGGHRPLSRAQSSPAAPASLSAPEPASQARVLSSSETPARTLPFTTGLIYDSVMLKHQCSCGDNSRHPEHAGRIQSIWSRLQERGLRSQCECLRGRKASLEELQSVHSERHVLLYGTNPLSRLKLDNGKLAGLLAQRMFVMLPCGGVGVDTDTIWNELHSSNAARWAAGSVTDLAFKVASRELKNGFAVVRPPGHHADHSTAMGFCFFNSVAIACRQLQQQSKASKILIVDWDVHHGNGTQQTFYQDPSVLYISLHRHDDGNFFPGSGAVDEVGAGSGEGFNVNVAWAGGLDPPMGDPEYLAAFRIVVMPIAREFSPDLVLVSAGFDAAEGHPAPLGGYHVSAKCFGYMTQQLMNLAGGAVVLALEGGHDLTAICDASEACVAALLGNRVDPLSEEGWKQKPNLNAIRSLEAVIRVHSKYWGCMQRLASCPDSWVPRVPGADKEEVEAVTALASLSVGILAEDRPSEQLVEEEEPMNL

Sequence of Histone deacetylase 3 (O15379 whole entry): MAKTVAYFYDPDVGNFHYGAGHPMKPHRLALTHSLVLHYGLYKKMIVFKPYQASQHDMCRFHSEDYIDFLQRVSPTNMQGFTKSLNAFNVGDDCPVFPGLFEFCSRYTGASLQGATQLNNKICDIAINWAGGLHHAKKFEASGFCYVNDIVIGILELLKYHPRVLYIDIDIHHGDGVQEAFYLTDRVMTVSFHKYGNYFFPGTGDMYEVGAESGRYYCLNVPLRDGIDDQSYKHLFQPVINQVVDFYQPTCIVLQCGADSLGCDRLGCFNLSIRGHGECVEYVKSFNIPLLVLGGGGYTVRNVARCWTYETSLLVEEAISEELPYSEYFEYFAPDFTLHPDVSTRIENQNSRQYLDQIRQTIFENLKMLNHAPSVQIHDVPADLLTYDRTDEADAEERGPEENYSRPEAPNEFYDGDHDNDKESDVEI
Sequence of Histone deacetylase 4 (P56524 whole entry): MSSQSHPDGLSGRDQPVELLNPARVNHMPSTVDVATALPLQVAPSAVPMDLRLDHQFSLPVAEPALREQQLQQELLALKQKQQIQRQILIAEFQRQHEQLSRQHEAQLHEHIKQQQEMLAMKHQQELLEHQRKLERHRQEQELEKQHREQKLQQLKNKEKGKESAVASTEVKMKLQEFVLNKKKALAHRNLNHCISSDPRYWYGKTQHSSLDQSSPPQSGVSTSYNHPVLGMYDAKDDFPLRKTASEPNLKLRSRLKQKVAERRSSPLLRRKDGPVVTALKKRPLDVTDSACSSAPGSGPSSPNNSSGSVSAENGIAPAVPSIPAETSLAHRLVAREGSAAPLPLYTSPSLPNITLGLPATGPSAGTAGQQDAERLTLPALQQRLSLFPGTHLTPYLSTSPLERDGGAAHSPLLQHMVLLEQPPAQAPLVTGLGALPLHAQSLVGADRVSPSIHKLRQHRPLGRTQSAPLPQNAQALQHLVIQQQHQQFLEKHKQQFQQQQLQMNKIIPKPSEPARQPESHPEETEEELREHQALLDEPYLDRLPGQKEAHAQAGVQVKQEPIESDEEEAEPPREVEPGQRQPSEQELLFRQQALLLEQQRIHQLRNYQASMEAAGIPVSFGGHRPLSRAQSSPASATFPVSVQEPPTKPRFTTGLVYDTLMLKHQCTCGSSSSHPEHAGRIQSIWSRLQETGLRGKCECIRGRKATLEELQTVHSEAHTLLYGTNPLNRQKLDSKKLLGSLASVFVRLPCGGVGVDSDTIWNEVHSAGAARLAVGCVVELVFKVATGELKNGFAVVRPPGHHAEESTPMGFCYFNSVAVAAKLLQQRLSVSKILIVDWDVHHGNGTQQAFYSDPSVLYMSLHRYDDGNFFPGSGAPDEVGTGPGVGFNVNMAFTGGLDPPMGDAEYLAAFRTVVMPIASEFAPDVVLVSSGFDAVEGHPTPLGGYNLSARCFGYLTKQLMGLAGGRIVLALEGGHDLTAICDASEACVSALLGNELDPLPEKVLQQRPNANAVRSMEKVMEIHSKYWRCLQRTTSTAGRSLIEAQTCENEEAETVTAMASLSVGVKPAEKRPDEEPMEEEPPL
Sequence of Histone deacetylase 9 (Q9UKV0 whole entry): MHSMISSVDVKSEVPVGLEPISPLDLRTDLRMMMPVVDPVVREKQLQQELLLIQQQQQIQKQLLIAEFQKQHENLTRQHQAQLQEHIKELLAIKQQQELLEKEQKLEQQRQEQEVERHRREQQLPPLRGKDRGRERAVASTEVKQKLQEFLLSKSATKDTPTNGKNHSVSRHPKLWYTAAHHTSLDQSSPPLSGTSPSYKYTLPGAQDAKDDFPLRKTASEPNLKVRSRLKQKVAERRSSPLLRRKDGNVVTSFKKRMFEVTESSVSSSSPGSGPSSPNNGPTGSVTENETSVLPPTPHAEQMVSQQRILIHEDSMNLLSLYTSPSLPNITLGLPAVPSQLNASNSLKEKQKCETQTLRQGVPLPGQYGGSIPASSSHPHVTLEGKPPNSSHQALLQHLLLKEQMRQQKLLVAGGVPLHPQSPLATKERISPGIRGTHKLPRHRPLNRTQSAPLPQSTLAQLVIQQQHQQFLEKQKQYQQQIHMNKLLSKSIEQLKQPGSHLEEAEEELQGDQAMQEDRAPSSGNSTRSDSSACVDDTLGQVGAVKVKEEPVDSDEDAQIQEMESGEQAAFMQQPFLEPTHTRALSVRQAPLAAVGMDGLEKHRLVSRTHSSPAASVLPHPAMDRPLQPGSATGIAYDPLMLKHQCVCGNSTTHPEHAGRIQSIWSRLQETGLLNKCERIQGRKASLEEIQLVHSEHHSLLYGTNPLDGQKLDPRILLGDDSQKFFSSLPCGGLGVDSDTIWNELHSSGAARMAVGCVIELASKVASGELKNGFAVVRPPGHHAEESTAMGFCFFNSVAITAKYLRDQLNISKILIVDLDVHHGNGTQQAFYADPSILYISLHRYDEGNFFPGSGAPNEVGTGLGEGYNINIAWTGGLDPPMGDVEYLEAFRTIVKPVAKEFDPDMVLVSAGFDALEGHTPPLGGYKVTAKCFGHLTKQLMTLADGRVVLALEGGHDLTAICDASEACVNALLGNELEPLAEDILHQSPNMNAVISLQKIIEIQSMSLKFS
Sequence of Histone deacetylase 1 (Q13547 whole entry): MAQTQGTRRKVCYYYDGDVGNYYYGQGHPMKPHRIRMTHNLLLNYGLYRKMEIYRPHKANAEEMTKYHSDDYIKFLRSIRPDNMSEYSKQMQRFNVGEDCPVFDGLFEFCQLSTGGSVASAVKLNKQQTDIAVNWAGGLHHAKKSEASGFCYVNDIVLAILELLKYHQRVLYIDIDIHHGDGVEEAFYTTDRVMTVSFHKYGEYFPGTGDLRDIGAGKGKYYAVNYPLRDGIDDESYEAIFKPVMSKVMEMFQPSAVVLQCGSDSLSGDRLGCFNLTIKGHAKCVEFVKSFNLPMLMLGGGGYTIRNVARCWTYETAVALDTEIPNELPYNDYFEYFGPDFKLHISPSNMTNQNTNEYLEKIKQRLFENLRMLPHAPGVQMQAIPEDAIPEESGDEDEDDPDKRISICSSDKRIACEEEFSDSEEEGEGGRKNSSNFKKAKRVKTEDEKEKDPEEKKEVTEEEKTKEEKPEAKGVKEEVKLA
Sequence of Histone deacetylase 5 (Q9UQL6 whole entry): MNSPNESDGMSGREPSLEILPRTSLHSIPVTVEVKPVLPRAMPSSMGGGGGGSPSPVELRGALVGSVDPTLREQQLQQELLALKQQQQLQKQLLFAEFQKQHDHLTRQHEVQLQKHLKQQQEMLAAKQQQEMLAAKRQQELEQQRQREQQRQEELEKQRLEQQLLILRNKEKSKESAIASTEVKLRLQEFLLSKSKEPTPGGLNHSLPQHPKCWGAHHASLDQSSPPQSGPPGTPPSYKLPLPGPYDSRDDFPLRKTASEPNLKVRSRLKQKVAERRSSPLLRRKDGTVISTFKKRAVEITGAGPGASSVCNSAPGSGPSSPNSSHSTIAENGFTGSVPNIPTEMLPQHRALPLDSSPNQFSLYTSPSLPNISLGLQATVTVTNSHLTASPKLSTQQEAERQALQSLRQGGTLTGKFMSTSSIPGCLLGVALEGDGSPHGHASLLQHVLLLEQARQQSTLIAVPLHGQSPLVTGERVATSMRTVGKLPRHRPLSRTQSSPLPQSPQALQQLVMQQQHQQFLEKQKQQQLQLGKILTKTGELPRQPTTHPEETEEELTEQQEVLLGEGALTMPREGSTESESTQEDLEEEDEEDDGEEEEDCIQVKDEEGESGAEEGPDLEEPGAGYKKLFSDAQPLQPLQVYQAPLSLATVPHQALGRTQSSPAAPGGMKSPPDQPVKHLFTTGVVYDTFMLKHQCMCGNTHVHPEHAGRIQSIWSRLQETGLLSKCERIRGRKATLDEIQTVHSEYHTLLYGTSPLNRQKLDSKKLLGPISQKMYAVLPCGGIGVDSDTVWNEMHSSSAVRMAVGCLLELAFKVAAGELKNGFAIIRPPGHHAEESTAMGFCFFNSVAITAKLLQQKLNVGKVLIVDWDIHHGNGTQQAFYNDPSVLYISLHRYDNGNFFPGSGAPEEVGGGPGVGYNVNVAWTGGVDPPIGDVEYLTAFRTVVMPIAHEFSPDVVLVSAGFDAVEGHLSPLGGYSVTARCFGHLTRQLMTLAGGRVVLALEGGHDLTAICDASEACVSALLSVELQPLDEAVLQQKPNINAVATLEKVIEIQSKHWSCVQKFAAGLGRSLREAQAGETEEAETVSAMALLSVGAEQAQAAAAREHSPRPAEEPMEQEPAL
T1 sequence (Q92769 whole entry): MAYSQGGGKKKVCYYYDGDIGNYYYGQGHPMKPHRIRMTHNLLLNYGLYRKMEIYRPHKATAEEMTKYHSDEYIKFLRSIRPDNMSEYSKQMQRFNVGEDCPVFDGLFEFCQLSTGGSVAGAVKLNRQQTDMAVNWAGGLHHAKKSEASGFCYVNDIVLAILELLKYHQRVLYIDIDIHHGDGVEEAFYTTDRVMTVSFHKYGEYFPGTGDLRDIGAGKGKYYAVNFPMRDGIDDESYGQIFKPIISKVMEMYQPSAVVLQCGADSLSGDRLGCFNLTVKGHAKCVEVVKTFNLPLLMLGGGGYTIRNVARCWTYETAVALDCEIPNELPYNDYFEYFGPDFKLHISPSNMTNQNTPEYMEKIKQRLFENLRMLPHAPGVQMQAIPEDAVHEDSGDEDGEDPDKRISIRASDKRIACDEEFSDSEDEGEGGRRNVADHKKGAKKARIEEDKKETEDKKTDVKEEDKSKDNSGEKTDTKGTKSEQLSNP

Compound	IC50 (Histone deacetylase 9) [µM]	IC50 (Histone deacetylase 4) [µM]	IC50 (Histone deacetylase 2 [1]) [µM]	IC50 (Histone deacetylase 8) [µM]	IC50 (Histone deacetylase 3) [µM]	IC50 (Histone deacetylase 1) [µM]	inhibition (Histone deacetylase 2 [2])	IC50 [3] [µM]	IC50 (Histone deacetylase 5) [µM]	IC50 (Histone deacetylase 7) [µM]
CC(=O)Nc1ccc(C(=O)CSc2nc(C)cc(O)n2)cc1	74.1	32.5	18.9	23.9	15.2	16.4	Active	11.2	27.9	–
Cc1cc(O)nc(SCC(=O)c2cccs2)n1	> 100	> 100	> 100	> 100	> 100	> 100	–	24.8	> 100	> 100
Cc1cc(=O)[nH]c(SCC(=O)c2ccc3c(c2)OCCO3)n1	> 100	> 100	> 100	> 100	> 100	> 100	–	> 100	> 100	> 100
Cc1cc(=O)[nH]c(SCC(=O)c2ccc(O)cc2)n1	> 100	> 100	> 100	> 100	> 100	> 100	–	40.1	> 100	> 100
Cc1cc(=O)[nH]c(SCC(=O)NCCCCCCc2ccccc2)n1	> 100	> 100	> 100	> 100	> 100	> 100	–	> 100	> 100	> 100
Cc1cc(=O)[nH]c(SCC(=O)c2ccc(NC(=O)c3ccccc3)cc2)n1	> 100	> 100	> 100	> 100	> 100	> 100	–	10.8	> 100	> 100
Cc1cc(O)nc(SCC(=O)c2ccccc2)n1	> 100	> 100	> 100	> 100	> 100	> 100	–	> 100	> 100	13.7

Source: ChEMBL document CHEMBL1800036, “A novel HDAC inhibitor with a hydroxy-pyrimidine scaffold” (Bioorg Med Chem Lett, 2011)
